From ChEMBL document CHEMBL3877254, “Tetracyclic indolines as a novel class of β-lactam-selective resistance-modifying agent for MRSA” (Eur J Med Chem, 2017)
Converted amounts (≈) assume the structure as drawn.

Tests used:
Staphylococcus aureus [1] = assay: Antibacterial activity against methicillin-resistant Staphylococcus aureus NRS100 after 18 hrs by broth microdilution method
Staphylococcus aureus [2] = assay: (§1) Potentiation of amoxicillin/clavulanic acid-induced antibacterial activity against methicillin-resistant Staphylococcus aureus NRS100 assessed as compound concentration required in combination with amoxicillin/clavulanic acid to return MRSA sensitive concentration below 4 ug/ml after overnight incubation; assay type: functional
Procedure, shortened: (§2)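 Antibiotic held at fixed final level in MHB (amoxicillin/clavulanic acid 4/2 μg/mL; cefazolin 8 μg/mL); test compound (10 mg/mL DMSO stock) 2-fold serially diluted from 64 μg/mL top; final inoculum OD600 0.001; overnight at 37 °C with shaking; MRC = lowest compound concentration with no visible growth.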

Staphylococcus aureus [3] = assay: Potentiation of cefazolin-induced antibacterial activity against methicillin-resistant Staphylococcus aureus ATCC BAA-44 assessed as compound concentration required in combination with cefazolin to return MRSA sensitive concentration below 8 ug/ml after overnight incubation; assay type: functional; procedure, shortened: as §2
[4] = Cytotoxicity against human HeLa cells after 24 hrs by CellTiter-Glo luminescent cell viability assay; assay type: toxicity, cell-based
Procedure, shortened: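 HeLa cells seeded at 20 000 cells/well in DMEM with 10% FCS and 1% penicillin/streptomycin, grown 16 h at 37 °C in 5% CO2. Medium then replaced and compounds added in DMSO (1 μL per 100 μL), final 0.5–32 μg/mL, triplicate. After 24 h at 37 °C, plates equilibrated to room temperature and CellTiter-Glo luminescence read.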

Staphylococcus aureus [5] = assay: Antibacterial activity against methicillin-resistant Staphylococcus aureus NRS-46231 after 18 hrs by broth microdilution method
Staphylococcus aureus [6] = assay: Potentiation of amoxicillin/clavulanic acid-induced antibacterial activity against methicillin-resistant Staphylococcus aureus ATCC BAA-44 assessed as fractional inhibitory concentration by checkerboard assay; assay type: functional
Procedure, shortened: (§3)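 Checkerboard in MRSA; FICI = FICA + FICB, each FIC being the combination concentration (MRC) divided by that agent's MIC alone; FICI <0.5 taken as synergy.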

Staphylococcus aureus [7] = assay: Antibacterial activity against methicillin-resistant Staphylococcus aureus NRS-45898 after 18 hrs by broth microdilution method
Staphylococcus aureus [8] = assay: as §1, with “NRS-46231” for “NRS100”; assay type: functional; procedure, shortened: as §2
Staphylococcus aureus [9] = assay: Antibacterial activity against methicillin-resistant Staphylococcus aureus NRS-46070 after 18 hrs by broth microdilution method
Staphylococcus aureus [10] = assay: Potentiation of cefazolin-induced antibacterial activity against methicillin-resistant Staphylococcus aureus ATCC BAA-44 assessed as fractional inhibitory concentration by checkerboard assay; assay type: functional; procedure, shortened: as §3
Staphylococcus aureus [11] = assay: as §1, with “NRS-46070” for “NRS100”; assay type: functional; procedure, shortened: as §2
Staphylococcus aureus [12] = assay: as §1, with “NRS-45898” for “NRS100”; assay type: functional; procedure, shortened: as §2
Staphylococcus aureus [13] = assay: Potentiation of erythromycin-induced antibacterial activity against methicillin-resistant Staphylococcus aureus ATCC BAA-44 assessed as fold reduction in erythromycin MIC at 20 uM after 18 hrs by broth microdilution method; assay type: functional
Staphylococcus aureus [14] = assay: Potentiation of meropenem-induced antibacterial activity against methicillin-resistant Staphylococcus aureus ATCC BAA-44 assessed as fold reduction in meropenem MIC at 20 uM after 18 hrs by broth microdilution method; assay type: functional
Staphylococcus aureus [15] = assay: Potentiation of streptomycin-induced antibacterial activity against methicillin-resistant Staphylococcus aureus ATCC BAA-44 assessed as fold reduction in streptomycin MIC at 20 uM after 18 hrs by broth microdilution method; assay type: functional
Staphylococcus aureus [16] = assay: Potentiation of daptomycin-induced antibacterial activity against methicillin-resistant Staphylococcus aureus ATCC BAA-44 assessed as fold reduction in daptomycin MIC at 20 uM after 18 hrs by broth microdilution method; assay type: functional
Staphylococcus aureus [17] = assay: Potentiation of tetracycline-induced antibacterial activity against methicillin-resistant Staphylococcus aureus ATCC BAA-44 assessed as fold reduction in tetracycline MIC at 20 uM after 18 hrs by broth microdilution method; assay type: functional
Staphylococcus aureus [18] = assay: Potentiation of clindamycin-induced antibacterial activity against methicillin-resistant Staphylococcus aureus ATCC BAA-44 assessed as fold reduction in ciprofloxacin MIC at 20 uM after 18 hrs by broth microdilution method; assay type: functional
Staphylococcus aureus [19] = assay: Potentiation of cefazolin-induced antibacterial activity against methicillin-resistant Staphylococcus aureus ATCC BAA-44 assessed as fold reduction in cefazolin MIC at 20 uM after 18 hrs by broth microdilution method; assay type: functional
Staphylococcus aureus [20] = assay: Potentiation of gentamycin-induced antibacterial activity against methicillin-resistant Staphylococcus aureus ATCC BAA-44 assessed as fold reduction in gentamycin MIC at 20 uM after 18 hrs by broth microdilution method; assay type: functional
Staphylococcus aureus [21] = assay: Potentiation of ciprofloxacin-induced antibacterial activity against methicillin-resistant Staphylococcus aureus ATCC BAA-44 assessed as fold reduction in ciprofloxacin MIC at 20 uM after 18 hrs by broth microdilution method; assay type: functional
Staphylococcus aureus [22] = assay: Potentiation of amoxicillin/clavulanic acid-induced antibacterial activity against methicillin-resistant Staphylococcus aureus ATCC BAA-44 assessed as fold reduction in amoxicillin/clavulanic acid MIC at 20 uM after 18 hrs by broth microdilution method; assay type: functional
Staphylococcus aureus [23] = assay: Potentiation of methicillin-induced antibacterial activity against methicillin-resistant Staphylococcus aureus ATCC BAA-44 assessed as fold reduction in methicillin MIC at 20 uM after 18 hrs by broth microdilution method; assay type: functional
Staphylococcus aureus [24] = assay: Potentiation of oxacillin-induced antibacterial activity against methicillin-resistant Staphylococcus aureus ATCC BAA-44 assessed as fold reduction in oxacillin MIC at 20 uM after 18 hrs by broth microdilution method; assay type: functional

Row | Compound | MIC (Staphylococcus aureus [1]) [µg/mL] | MRC (Staphylococcus aureus [2]) [µg/mL] | MRC (Staphylococcus aureus [3]) [µg/mL] | GI50 at 24 h [4] [µg/mL] | also measured
1 | C=C1CCC[C@@]23N(C(=O)OC)CC[C@@]12c1cc(C)ccc1N3C | > 64 | 16 | 16 | 15 (≈ 48 µM) | 
2 | C#CCN1c2cc(C)cc(C)c2[C@@]23CCN(C(=O)OC)[C@@]12CCCCC3=C | > 64 | 64 | 64 | 17 (≈ 46.6 µM) | 
3 | C=C1CCCC[C@@]23N(C(=O)OCc4ccccc4)CC[C@@]12c1c(C)cc(C)cc1N3C | > 64 | 64 | >64 | > 64 | 
4 | C=C1CCCC[C@@]23N(C(=O)NCc4ccccc4)CC[C@@]12c1c(C)cc(C)cc1N3C | > 64 | >64 | >64 | > 64 | 
5 | C=C1CCCC[C@@]23N(C(=O)OC(C)(C)C)CC[C@@]12c1c(C)cc(C)cc1N3C | > 64 | 4 | 8 | 47 (≈ 123 µM) | 
6 | C=C1CCCC[C@@]23N(C(=O)OC)CC[C@@]12c1cc(C)ccc1N3C | > 64 | 4 | 8 | 27 (≈ 82.7 µM) | 
7 | C=C1CCCC[C@@]23N(C)CC[C@@]12c1c(C)cc(C)cc1N3C | > 64 | 16 | 8 | 20 (≈ 67.5 µM) | 
8 | C=C1CCCC[C@@]23N(C(=O)OC)CC[C@@]12c1ccccc1N3C | > 64 | >64 | >64 | 30 (≈ 96 µM) | 
9 | C=C1CCCC[C@@]23N(C(=O)C(F)(F)F)CC[C@@]12c1c(C)cc(C)cc1N3C | > 64 | >64 | >64 | > 64 | 
10 | C=C1CCC[C@@]23N(C(=O)OCC)CC[C@@]12c1cc(C)ccc1N3C | > 64 | 32 | 64 | 43 (≈ 132 µM) | 
11 | C=C1CCCC[C@@]23NCC[C@@]12c1c(C)cc(C)cc1N3C | > 64 | 64 | 32 | 26 (≈ 92.1 µM) | 
12 | C=C1CCCC[C@@]23N(C(=O)OCC)CC[C@@]12c1cc(F)ccc1N3C | > 64 | >64 | >64 | > 64 | 
13 | C=C1CCC[C@@]23N(C(=O)OC)CC[C@@]12c1cc(Cl)ccc1N3C | > 64 | 8 | 16 | 41 (≈ 123 µM) | 
14 | C=C1CCCC[C@@]23N(C(=O)OC)CC[C@@]12c1c(C)cc(C)cc1N3CC | > 64 | 4 | 2 | 30 (≈ 84.6 µM) | 
15 | C=C1CCCC[C@@]23N(C(C)=O)CC[C@@]12c1c(C)cc(C)cc1N3C | > 64 | 32 | 32 | 15 (≈ 46.2 µM) | 
16 | C=C1CCCC[C@]23N(C)c4cc(C)cc(C)c4[C@]12CCN3S(=O)(=O)c1ccc(Cl)cc1 | > 64 | >64 | >64 | > 64 | 
17 | C=C1CCC[C@@]23N(C(=O)OCC)CC[C@@]12c1cc(Cl)ccc1N3C | > 64 | 8 | 16 | 41 (≈ 118 µM) | 
18 | C=C1CCCC[C@@]23N(C(=O)NCC)CC[C@@]12c1c(C)cc(C)cc1N3C | > 64 | >64 | >64 | 51 (≈ 144 µM) | 
19 | C=C1CCCC[C@@]23N(C(=O)OCC)CC[C@@]12c1cc(F)c(OC)cc1N3C | > 64 | >64 | >64 | > 64 | 
20 | C=C1CCCC[C@@]23N(C(=O)CCC(=O)O)CC[C@@]12c1c(C)cc(C)cc1N3C | > 64 | >64 | >64 | > 64 | 
21 | C=C1CCC[C@@]23N(C(=O)OC)CC[C@@]12c1c(C)cc(C)cc1N3C | > 64 | 8 | 16 | 40 (≈ 123 µM) | 
22 | C=C1CCCC[C@@]23N(C(=O)OC)CC[C@@]12c1cc(Cl)ccc1N3C | > 64 | 4 | 8 | 53 (≈ 153 µM) | 
23 | C=C1CCCC[C@@]23N(C(=O)OCC)CC[C@@]12c1c(C)cc(C)cc1N3C | > 64 | 2 | 2 | 61 (≈ 172 µM) | MIC (Staphylococcus aureus [5]): > 64 µg/mL; fractional inhibitory concentration index (FICI) (Staphylococcus aureus [6]): 0.127; MIC (Staphylococcus aureus [7]): > 64 µg/mL; MRC (Staphylococcus aureus [8]): 2 µg/mL; MIC (Staphylococcus aureus [9]): > 64 µg/mL; fractional inhibitory concentration index (FICI) (Staphylococcus aureus [10]): 0.078; MRC (Staphylococcus aureus [11]): 2 µg/mL; MRC (Staphylococcus aureus [12]): 2 µg/mL
24 | C=C1CCCC[C@@]23N(C(N)=O)CC[C@@]12c1c(C)cc(C)cc1N3C | > 64 | 64 | 64 | 19 (≈ 58.4 µM) | 
25 | C=C1CCCC[C@@]23N(C(=N)N)CC[C@@]12c1c(C)cc(C)cc1N3C | > 64 | 32 | 16 | 19 (≈ 58.6 µM) | 
26 | C=C1CCCC[C@@]23N(CC)CC[C@@]12c1c(C)cc(C)cc1N3C | > 64 | 32 | 8 | 18 (≈ 58 µM) | 
27 | C=C1CCCC[C@]23Nc4cc(C)cc(C)c4[C@]12CCN3C(=O)OC | > 64 | 8 | 4 | 28 (≈ 85.8 µM) | 
28 | C=C1CCCC[C@@]23N(C(=O)OC)CC[C@@]12c1c(C)cc(C)cc1N3C | > 64 | 16 | 16 | 20 (≈ 58.7 µM) | fold change (FC) (Staphylococcus aureus [13]): 1; fold change (FC) (Staphylococcus aureus [14]): 16; fold change (FC) (Staphylococcus aureus [15]): 1; fold change (FC) (Staphylococcus aureus [16]): 1; fold change (FC) (Staphylococcus aureus [17]): 2; fold change (FC) (Staphylococcus aureus [18]): 1; fold change (FC) (Staphylococcus aureus [19]): 16; fold change (FC) (Staphylococcus aureus [20]): 1; fold change (FC) (Staphylococcus aureus [21]): 2; fold change (FC) (Staphylococcus aureus [22]): 8; fold change (FC) (Staphylococcus aureus [23]): 16; fold change (FC) (Staphylococcus aureus [24]): 8
